Assay results from publication PMC7114882 (ACS Omega, 2020).

Key:
Type in all cases: cell-based
[1] = system: Jurkat cells; assay: MTT assay of Jurkat cells with 4 in the presence of inhibitors; details: 4 (25 μM), 1 h; BAPTA/AM 20 μM
Summary of the method: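 Jurkat cells (1.0 × 10^5 cells/mL) in 10% FBS RPMI 1640 were preincubated with inhibitor for 30 min at 37 °C under 5% CO2, then given test compound (25 μM) for 1 h. After a further 4 h at 37 °C, 0.5% MTT in PBS was added. Formazan was dissolved overnight in 10% SDS/0.01 N HCl and absorbance read at 570 nm.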

[2] = system: mitochondrial membrane potential (ΔΨm) of Jurkat cells; assay: Measurement of mitochondrial membrane potential; details: 4 25 μM; CCCP 40 μM; DilC1(5) 500 nM
Summary of the method: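 Jurkat cells (2.0 × 10^5) in 10% FBS RPMI 1640 were preincubated with or without CCCP (40 μM) for 30 min at 37 °C under 5% CO2, then exposed to test compound (25 μM) for 1 h. ΔΨm was probed with DilC1(5) (500 nM). Confocal imaging recorded bright field, DilC1(5) emission and compound emission.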

[3] = system: Jurkat cells (T-lymphocyte leukemia); assay: MTT assay of Jurkat cells
Summary of the method: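 Jurkat cells (2.0 × 10^5 cells/mL) were exposed to test compound ([…]) in 10% FBS/RPMI 1640 for 24 h at 37 °C under 5% CO2. After adding 0.5% MTT in PBS and incubating 4 h at 37 °C, formazan was dissolved overnight in 10% SDS/0.01 N HCl. Absorbance was read at 570 nm.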

[4] = system: intracellular Ca^2+ in Jurkat cells; assay: Flow cytometry analysis of Jurkat cells stained with Rhod-2 or Rhod-4; details: celastrol, Figure S7
[5] = system: Jurkat cells; assay: Methylene blue staining and TEM of Jurkat cells; details: 4 25 μM 1 h; celastrol 1 μM 24 h
Summary of the method: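 Jurkat cells (3.0 × 10^6) received test compound (25 μM, 1 h, 37 °C) or celastrol (1 μM, 24 h). Cells were pelleted, washed in ice-cold PBS/0.1% NaN3/0.5% FBS and prefixed in 2.5% glutaraldehyde (4 °C, 40 min). Postfixing used 1% OsO4 (4 °C, 30 min), then agarose embedding and ethanol dehydration. Cells were resin-embedded (60 °C, 3 days) and cut into 150 nm sections for methylene blue light microscopy and TEM.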

With `CC(=O)OCOC(=O)CN(CC(=O)OCOC(C)=O)c1ccccc1OCCOc1ccccc1N(CC(=O)OCOC(C)=O)CC(=O)OCOC(C)=O` [BAPTA/AM, tetrakis(acetoxymethyl)-1,2-bis(2-aminophenoxy)ethane-N,N,N′,N′-tetraacetate] the “Inhibition of cell death induced by 4 (MTT, microscopy)” value (from here on “Inhibition of cell death induced”) [1] was “negligibly inhibits”.

For `N#CC(C#N)=NNc1cccc(Cl)c1` [CCCP, Carbonyl cyanide 3-chlorophenylhydrazone], the “Mitochondrial membrane potential (ΔΨm), emission of DilC1(5)” value [2] was “decrease in ΔΨm was also observed”.

For `O=C(Nc1ccc2[nH]nc(-c3ccncc3)c2c1)[C@@H]1CCN(CC(=O)N2CCN(c3ccc(-c4ncccn4)cc3)CC2)C1` [SCH772984], the “Inhibition of cell death induced” value [1] was “negligible inhibition”.

For `Oc1c2ccccc2c2c3c(cccc13)N=N2` [SP600125], the “Inhibition of cell death induced” value [1] was “negligible inhibition”.

`CN1CCN(CCCN2c3ccccc3Sc3ccc(C(F)(F)F)cc32)CC1` [TFP, trifluoperazine] was tested, and the EC50 ([3]; Homo sapiens, Jurkat, read-out: EC50, cell death of Jurkat cells) was about 50 µM and the “Cooperative effects with 4 on cell death of Jurkat cells” value ([3]; TFP with 4 (25 μM), data not shown) was “negligible”.

For `N#CC(=C(/N)Sc1ccccc1N)/C(C#N)=C(/N)Sc1ccccc1N` [U0126], the “Inhibition of cell death induced” value [1] was “negligible inhibition”.

With `CC1=C(O)C(=O)C=C2C1=CC=C1[C@@]2(C)CC[C@@]2(C)[C@@H]3C[C@](C)(C(=O)O)CC[C@]3(C)CC[C@]12C` [celastrol] the “Change in mitochondrial Ca2+ concentration (Rhod-2)” value [4] was “small change”, the “Cytoplasmic vacuolization, TEM” value [5] was “vacuolization” and the “Cytoplasmic vacuolization, methylene blue staining” value [5] was “same intracellular morphological changes”.
